Test [1] has as its target hCB1R (Homo sapiens, UniProt P21554). In words: Cellular cAMP assay, forskolin-stimulated, Flp-In-293 cells. The note with it: for potency relative to AEA, inhibition of forskolin-stimulated cAMP production: greater than the potency reported for AEA in this assay. The format is cell-based.
Test [2] deals with recombinant hCB1R. The note with it: cited from earlier work.
The test system of test [3] is rat CB1R (rCB1R). The note with it: cited from earlier work; for selectivity vs CB2R: rCB1R vs CB2R.
For test [4], the target named is WT and Cys mutant hCB1R variants. In words: Saturation binding of [^3H]CP55,940, Flp-In-293 membranes. The note with it: average across all six hCB1R variants; mean ± SEM, n = 6. More on the design: species or system human.
A short description of test [5]: Binding to membranes from nontransfected cells. The note with it: membranes from nontransfected Flp-In-293 cells; data not shown. A digest of the protocol:
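Membranes from non-transfected Flp-In-293 cells were prepared by cavitation and ultracentrifugation and resuspended in TME (25 mM Tris-HCl, 5 mM MgCl₂, 1 mM EDTA, pH 7.4). […] Filters were washed in ice-cold buffer and counted by scintillation.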

Test [6] has as its target CB1R in mouse hippocampus (Mus musculus, UniProt P47746). In words: [^35S]GTPγS binding, mouse hippocampus membranes. The format is biochemical. As to conditions: for EC50: read-out: EC50, stimulation of [^35S]GTPγS binding, n = 3–4.
Test [7] concerns the target T1, hCB1R C7.38(382)S (Homo sapiens, UniProt P21554, C382S). The test is described as follows: Competition binding with [^3H]CP55,940, Flp-In-293 membranes. The note with it: read-out: apparent Ki (95% CI); C7.38(382)S mutant; [^3H]CP55,940 0.75 nM.
Test [8] concerns the target T2, hCB1R C4.47(238)S (Homo sapiens, UniProt P21554, C238S). Described as above. The note with it: read-out: apparent Ki (95% CI); C4.47(238)S mutant; [^3H]CP55,940 0.75 nM.
Test [9] deals with T3, hCB1R C7.42(386)S (Homo sapiens, UniProt P21554, C386S). The test is described as follows: Covalent labeling assay. The note with it: C7.42(386)S mutant; 20 nM AM3677. The format is binding. The gist of the method: (§1)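 Flp-In-293 membranes stably expressing the Cys→Ser hCB1R mutant, at 0.8 mg/mL in TME-0.1% BSA, were preincubated with 20 nM test compound (controls without) at 30 °C for 1 h. Unbound probe was removed by 27 000g spins, TME-1% BSA washes (one 20 min at 30 °C) and TME washes.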

Test [10] deals with T2, hCB1R C4.47(238)S. In words: Covalent labeling assay. The test is classed as binding. As to conditions: C4.47(238)S mutant. A digest of the protocol: as §1
The target of test [11] is T1, hCB1R C7.38(382)S. The test is described as follows: Covalent labeling assay. The format is binding. As to conditions: C7.38(382)S mutant; 20 nM AM3677. A digest of the protocol:
as §1

Test [12] concerns the target T4, hCB1R C1.55(139)S (Homo sapiens, UniProt P21554, C139S). The test is described as follows: Covalent labeling assay. The test is classed as binding. As to conditions: C1.55(139)S mutant; 20 nM AM3677. A digest of the protocol:
as §1

The target of test [13] is hemagglutinin (HA)-tagged rCB1R (Rattus norvegicus, UniProt P20272). In words: CB1R internalization, HEK293 cells. The format is cell-based. As to conditions: 30 min at 37 °C; best-fit sigmoidal curve.
The target of test [14] is T5, hCB1R C6.47(355)S (Homo sapiens, UniProt P21554, C355S). In words: Covalent labeling assay. The test is classed as binding. The note with it: C6.47(355)S mutant; AM3677 10-fold apparent Ki. A digest of the protocol:
as §1

For test [15], the target named is T4, hCB1R C1.55(139)S. The test is described as follows: Competition binding with [^3H]CP55,940, Flp-In-293 membranes. As to conditions: read-out: apparent Ki (95% CI); C1.55(139)S mutant; [^3H]CP55,940 0.75 nM.
Test [16] addresses T5, hCB1R C6.47(355)S. The description is as above. The note with it: read-out: apparent Ki (95% CI); C6.47(355)S mutant; [^3H]CP55,940 0.75 nM.
Test [17] relates to Flp-In cells that were not transfected with CB1Rs. The test is described as follows: Cellular cAMP assay, non-transfected control cells. The format is cell-based. As to conditions: routine control; data not shown.
Test [18] has as its target T3, hCB1R C7.42(386)S. The test is described as follows: Competition binding with [^3H]CP55,940, Flp-In-293 membranes. The note with it: read-out: apparent Ki (95% CI); C7.42(386)S mutant; [^3H]CP55,940 0.75 nM.

“Also recorded” adds a separate entry of the source. Like-named read-outs stand apart in the source and are kept apart here.

Sequence of CB1R in mouse hippocampus (P47746 whole entry): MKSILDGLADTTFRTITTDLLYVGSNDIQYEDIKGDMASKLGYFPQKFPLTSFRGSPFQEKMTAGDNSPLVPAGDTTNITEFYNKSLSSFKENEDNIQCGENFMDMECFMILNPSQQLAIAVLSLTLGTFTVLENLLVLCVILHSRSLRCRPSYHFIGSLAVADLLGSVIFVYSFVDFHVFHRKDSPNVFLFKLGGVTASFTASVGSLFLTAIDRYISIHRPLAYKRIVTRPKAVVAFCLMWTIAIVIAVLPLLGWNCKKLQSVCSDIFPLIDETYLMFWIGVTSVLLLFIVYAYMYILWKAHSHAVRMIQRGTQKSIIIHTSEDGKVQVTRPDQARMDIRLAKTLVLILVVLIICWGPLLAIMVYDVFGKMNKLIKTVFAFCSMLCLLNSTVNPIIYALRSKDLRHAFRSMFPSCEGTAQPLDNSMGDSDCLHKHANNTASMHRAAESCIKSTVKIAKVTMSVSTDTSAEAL
T5 sequence (P21554 whole entry C355S): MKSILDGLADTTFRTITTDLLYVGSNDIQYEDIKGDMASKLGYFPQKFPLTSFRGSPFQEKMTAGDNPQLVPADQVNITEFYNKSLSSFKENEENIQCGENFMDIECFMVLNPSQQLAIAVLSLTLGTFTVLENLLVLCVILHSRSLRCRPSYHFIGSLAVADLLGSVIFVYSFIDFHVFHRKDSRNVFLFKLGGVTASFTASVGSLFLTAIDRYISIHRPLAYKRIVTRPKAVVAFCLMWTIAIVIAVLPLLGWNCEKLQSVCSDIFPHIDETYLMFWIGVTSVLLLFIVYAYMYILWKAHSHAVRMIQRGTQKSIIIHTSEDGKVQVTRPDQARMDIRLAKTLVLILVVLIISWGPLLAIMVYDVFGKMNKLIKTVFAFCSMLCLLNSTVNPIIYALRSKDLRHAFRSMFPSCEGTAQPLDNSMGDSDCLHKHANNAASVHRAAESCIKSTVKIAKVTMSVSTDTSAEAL
Sequence of hCB1R (P21554 whole entry): as the sequence (P21554 whole entry C355S) above, with S355C counted along it
T2 sequence (P21554 whole entry C238S): as the sequence (P21554 whole entry C355S) above, with C238S, S355C counted along it
T3 sequence (P21554 whole entry C386S): as the sequence (P21554 whole entry C355S) above, with S355C, C386S counted along it
T1 sequence (P21554 whole entry C382S): as the sequence (P21554 whole entry C355S) above, with S355C, C382S counted along it
T4 sequence (P21554 whole entry C139S): as the sequence (P21554 whole entry C355S) above, with C139S, S355C counted along it
Sequence of hemagglutinin (HA)-tagged rCB1R (P20272 whole entry): as the sequence (P47746 whole entry) above, with D95E counted along it

`CCCCC/C=C\C/C=C\C/C=C\C/C=C\CCCC(=O)NC1CC1` [ACPA, (5Z,8Z,11Z,14Z)-eicosa-5,8,11,14-tetraenoic acid cyclopropylamide]: the “potency relative to AEA, inhibition of forskolin-stimulated cAMP production” value in [1] is ~ 200 fold. Besides, the agonist type result in test [2] is listed as “full agonist”. In addition, in test [3], the “selectivity vs CB2R” value is given as 60 to 300 fold. Moreover, the Ki in test [3] (read-out: apparent Ki, rCB1R, [^3H]CP55,940 as competitive radioligand) was 2.2 to 2.7 nM.
For the compound `CCCCCCC(C)(C)c1ccc([C@@H]2C[C@H](O)CC[C@H]2CCCO)c(O)c1` [CP55,940, reference compound], in test [4], binding was characterised by a dissociation constant (Kd) of 5.4 ± 0.8 nM. Moreover, the specific binding result in test [5] is “No specific”. Besides, the EC50 in [6] (mean ± SEM) came out at 1100 ± 200 nM.
On to `O=C(CCC/C=C\C/C=C\C/C=C\C/C=C\CCCCCN=C=S)NC1CC1` [AM3677, 20-isothiocyanato-eciosa-5,8,11,14-tetraenoic acid cyclopropylamide], for which the Ki in test [7] is 1.9 nM; in test [8], 2.4 nM; in [15] it was 2.3 nM; in test [16] it was 2.2 nM; in test [18], 1.6 nM. Moreover, the “degree of irreversible labeling” value in [9], in test [10] (20 nM AM3677), in test [11] and in test [12] was “comparable to that displayed by WT hCB1R” throughout. Also, the “maximal efficacy, inhibition of forskolin-activated cAMP formation” value in test [1] (at micromolar concentrations) is ~ 60%. Moreover, the “potency relative to AEA, inhibition of forskolin-stimulated cAMP production” value in [1] is on record as ~ 200 fold. Further, the IC50 in test [1] (read-out: IC50, inhibition of forskolin-activated cAMP formation, Flp-In-293 cells overexpressing hCB1R, 5 μM forskolin, mean ± SEM, n = 3) came to 27.1 ± 2.2 nM. Moreover, the “reduction of [^3H]CP55,940 specific binding (Bmax)” value in [10] (AM3677 at 10-fold its apparent Ki) is recorded as “at least 43%”. The maximum internalization in test [13] was ~ 42%. Further, the “effect of AM3677 preincubation on Bmax for [^3H]CP55,940 (irreversible binding)” value in test [14] is recorded as “unaffected; also recorded: did not affect”. For the same compound, the specific binding entry in test [5] is recorded as “No specific”. Further, in test [17], the “effect on cAMP in non-transfected cells” value was “had no effect”. Besides, the “potency relative to AEA, [^35S]GTPγS binding” value in [6] (more potent than AEA) is about 100 fold. Moreover, the “potency relative to CP55,940, [^35S]GTPγS binding” value in test [6] (more potent than CP55,940) is recorded as ~ 23 fold. In [6] (mean ± SEM), the 50% effective concentration (EC50) is 50 ± 20 nM. In addition, in test [6] (relative to CP55,940 (maximum = response to 10 μM CP55,940), mean ± SEM, n = 3), the “maximum response, [^35S]GTPγS binding” value stood at 32 ± 2.1%. Moreover, the “selectivity vs CB2R” value in test [3] is ~ 40 fold. Moreover, in test [3] (rCB1R), the manner of binding result was “irreversible”.
With `CCCCC/C=C\C/C=C\C/C=C\C/C=C\CCCC(=O)NCCO` [AEA, arachidonoylethanolamide, reference compound], the Emax in test [6] (read-out: maximum response, [^35S]GTPγS binding) is 34 ± 1.5%. Further, in [3] (rCB1R), the Ki was 61 nM.
